Screens from PubChem BioAssay.
OX1R antag-1 = OX1R (human) antagonism | OX1R-expressing cells, FRET antagonist read-out | AID 485270 | 330,000 tested, 1.8% active | inhibition, % at 6.6 µM | O43613; in the data active = inhibition mostly above about 38%, no sharp cut-off; inactive = mostly below about 40%
EP2 antag = blocks the human prostaglandin E2 receptor EP2; AID 1422; P43116; 260,000 tested, 0.52% active; C6 glioma cells expressing human EP2, cAMP TR-FRET; cells stimulated with saturating PGE2; inhibition, % at 25 µM;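 active = percent inhibition above 40 after rounding to a whole number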;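 note: rat C6 glioma host cells with rolipram phosphodiesterase inhibitor present; the protocol text gives 20 µM as final concentration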
Target sequence (P43116 whole entry, looked up): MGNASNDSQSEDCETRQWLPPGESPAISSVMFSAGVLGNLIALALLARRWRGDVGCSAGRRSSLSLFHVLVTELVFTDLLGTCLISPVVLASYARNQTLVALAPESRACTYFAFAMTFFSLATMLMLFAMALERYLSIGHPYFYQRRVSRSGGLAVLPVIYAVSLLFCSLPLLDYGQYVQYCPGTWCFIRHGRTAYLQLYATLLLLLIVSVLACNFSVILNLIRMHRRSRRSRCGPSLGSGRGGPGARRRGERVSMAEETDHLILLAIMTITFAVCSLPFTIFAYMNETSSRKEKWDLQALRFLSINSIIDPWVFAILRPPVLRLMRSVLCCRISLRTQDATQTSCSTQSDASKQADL
GPR7 antag = antagonists of human GPR7 (neuropeptides B/W receptor 1) | 290,000 tested, 1.1% active | GPR7-expressing cells, fluorescence antagonist assay | inhibition, % at 4.4 µM; in the data active = inhibition above about 16%, passing the limit was not always enough;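 note: cells stimulated with the agonist NPW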
Target sequence (P48145 whole entry, looked up): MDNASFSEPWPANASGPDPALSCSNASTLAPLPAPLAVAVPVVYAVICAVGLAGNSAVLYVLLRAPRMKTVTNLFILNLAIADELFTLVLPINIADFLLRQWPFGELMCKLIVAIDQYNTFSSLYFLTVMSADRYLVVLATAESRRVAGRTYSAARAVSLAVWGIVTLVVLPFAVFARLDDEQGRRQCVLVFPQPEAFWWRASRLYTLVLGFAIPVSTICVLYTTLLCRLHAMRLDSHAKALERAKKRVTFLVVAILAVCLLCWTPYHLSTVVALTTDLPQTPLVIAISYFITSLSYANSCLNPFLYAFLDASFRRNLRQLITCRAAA
EP2 mod = EP2 receptor (human) modulation; 260,000 tested, 0.83% active; AID 940; EP2-expressing cells, cAMP HTRF FRET, PGE2 co-stimulation; P43116; induction, % at 25 µM;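 active = compounds whose cAMP rise, as percent of the full-agonist control response, exceeds 60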;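 note: rat C6 glioma line stably carrying human EP2 under a CMV promoter; the protocol text gives 20 µM as final concentration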
OX1R antag-2 = human HCRTR1 antagonism; O43613; CHO/OX1R cells, Fluo-8 calcium fluorescence, orexin A; inhibition, % at 5 µM; 330,000 tested, 0.43% active;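 active = inhibition above its plate's threshold, mean inhibition of all tested compounds on the plate plus 3 SD, cut at about 37% in these data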
CHO parental Ca = counter-screen for OX1R antagonists: effect in parental CHO cells | 330,000 tested, 0.63% active | parental CHO-K1, ATP-induced calcium, Fluo-8 fluorescence | inhibition, % at 5.6 µM;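 active = inhibition above that plate's mean sample inhibition plus 3 SD, cut at about 26% in these data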
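Material: parental CHO cells / Compound: single nominal dose of 5.6 µM per compound / Signal: Fluo-8 fluorescence / Replicates: singlicate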
OX1R HTRF confirm = confirmation of human orexin 1 receptor antagonists, HTRF format. shares compounds with OX1R antag-1. OX1R-expressing cells, HTRF antagonist assay. inhibition, % at 6.6 µM. 1,800 tested, 49% active. AID 492964; in the data active = inhibition above about 55%;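 note: CHO cells expressing OX1R stimulated with orexin A at about EC80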
CHO-K1 HTRF cnt = counter-screen for OX1R antagonists: effect in parental CHO-K1 cells; shares compounds with OX1R antag-1; inhibition, % at 6.6 µM; 1,800 tested, 48% active; HTRF counterscreen; in the data active = inhibition above about 17%
Hits are given with their value. An excerpt weighted towards active compounds, which were near 3.7% of everything screened.

What do the screens show for `O=C(Nc1cccc(-c2nnc(-c3ccccc3)o2)c1)c1ccc(Br)o1`?
OX1R antag-1: 87.0; EP2 antag: inactive; GPR7 antag: inactive; EP2 mod: inactive; OX1R antag-2: inactive; CHO parental Ca: inactive; OX1R HTRF confirm: inactive; CHO-K1 HTRF cnt: inactive

How did O=C(Nc1cccc(Cl)c1)N1CCCCCC1 do in these assays?
OX1R antag-1: inactive; GPR7 antag: inactive; OX1R antag-2: inactive; CHO parental Ca: inactive

What do the screens show for `CCOc1cc(/C=C2\C(=N)N3N=CSC3=NC2=O)ccc1OS(=O)(=O)c1ccccc1`?
OX1R antag-1: inactive; GPR7 antag: inactive; OX1R antag-2: inactive; CHO parental Ca: inactive

How did CC1(C)N([O-])C2=C(c3ccccc3C2=O)[N+](=O)C1(C)C do in these assays?
OX1R antag-1: 169; EP2 antag: inactive; GPR7 antag: inactive; EP2 mod: inactive; OX1R antag-2: inactive; CHO parental Ca: inactive; OX1R HTRF confirm: 56; CHO-K1 HTRF cnt: 66

How did Cc1cc(=O)n2[nH]c(=O)c(N=Nc3ccccc3)c2[nH]1 do in these assays?
OX1R antag-1: 126; EP2 antag: inactive; GPR7 antag: inactive; EP2 mod: inactive; OX1R antag-2: inactive; CHO parental Ca: inactive; OX1R HTRF confirm: inactive; CHO-K1 HTRF cnt: 58

What do the screens show for `COc1ccc(C(=O)/C(C#N)=N/Nc2ccccc2[N+](=O)[O-])cc1`?
OX1R antag-1: inactive; EP2 antag: inactive; GPR7 antag: inactive; EP2 mod: inactive; OX1R antag-2: inactive; CHO parental Ca: inactive

How did COc1cc(C2Nc3ccccc3C(=O)N2c2ccc(Cl)cc2)c(Cl)cc1OCC(=O)O (stereo unspecified) do in these assays?
OX1R antag-1: inactive; EP2 antag: inactive; GPR7 antag: inactive; EP2 mod: inactive; OX1R antag-2: inactive; CHO parental Ca: inactive

How did CN1C(=O)C(C)(C)c2cc(S(=O)(=O)N3CCCC3C(=O)NCc3ccc(F)cc3)ccc21 (stereo unspecified) do in these assays?
OX1R antag-1: 78; GPR7 antag: inactive; OX1R antag-2: inactive; CHO parental Ca: inactive; OX1R HTRF confirm: inactive; CHO-K1 HTRF cnt: inactive

How did COc1cc(N/C(N)=N/c2nc(C)cc(C)n2)cc(OC)c1 do in these assays?
OX1R antag-1: inactive; GPR7 antag: inactive; OX1R antag-2: inactive; CHO parental Ca: inactive

Results for O=C(NCCO)c1cccc2c1C(=O)c1ccccc1-2 ?
OX1R antag-1: 121; EP2 antag: inactive; GPR7 antag: inactive; EP2 mod: inactive; OX1R antag-2: inactive; CHO parental Ca: inactive; OX1R HTRF confirm: 58; CHO-K1 HTRF cnt: 53

Results for CCCn1nc([N+](=O)[O-])c(C(C#N)c2nc3ccccc3o2)c(Cl)c1=O (stereo unspecified) ?
OX1R antag-1: 87; EP2 antag: inactive; GPR7 antag: inactive; EP2 mod: inactive; OX1R antag-2: inactive; CHO parental Ca: inactive; OX1R HTRF confirm: inactive; CHO-K1 HTRF cnt: 22

How did Cc1cnc2cc([N+](=O)[O-])ccc2n1 do in these assays?
OX1R antag-1: 100.9; EP2 antag: inactive; GPR7 antag: inactive; EP2 mod: inactive; OX1R antag-2: inactive; CHO parental Ca: inactive; OX1R HTRF confirm: 66.2; CHO-K1 HTRF cnt: 84.4

What do the screens show for `O=S(=O)(Nc1nc2ccccc2nc1NCc1ccco1)c1ccc(F)cc1`?
OX1R antag-1: 171; EP2 antag: inactive; GPR7 antag: inactive; EP2 mod: inactive; OX1R antag-2: inactive; CHO parental Ca: inactive; OX1R HTRF confirm: inactive; CHO-K1 HTRF cnt: inactive

What do the screens show for `CCN(CC)CCNc1ncnc2c1sc1nc(N3CCOCC3)c3c(c12)CCCC3`?
OX1R antag-1: inactive; EP2 antag: inactive; GPR7 antag: inactive; EP2 mod: inactive; OX1R antag-2: inactive; CHO parental Ca: inactive

Results for COc1ccc(NC(=O)c2ccc(NCC3CCCO3)c([N+](=O)[O-])c2)cc1 (stereo unspecified) ?
OX1R antag-1: 77.1; EP2 antag: inactive; GPR7 antag: inactive; EP2 mod: inactive; OX1R antag-2: inactive; CHO parental Ca: inactive; OX1R HTRF confirm: inactive; CHO-K1 HTRF cnt: 17.7

What do the screens show for `COc1ccc(CCN2C(=O)c3cccnc3C2=O)cc1OC`?
OX1R antag-1: 82; EP2 antag: inactive; GPR7 antag: inactive; EP2 mod: inactive; OX1R antag-2: inactive; CHO parental Ca: inactive; OX1R HTRF confirm: inactive; CHO-K1 HTRF cnt: 21

What do the screens show for `COc1ccc(-c2nn(CCC(=O)O)cc2/C=C2\SC(N)=NC2=O)cc1`?
OX1R antag-1: 77.2; EP2 antag: inactive; GPR7 antag: inactive; EP2 mod: inactive; OX1R antag-2: inactive; CHO parental Ca: inactive; OX1R HTRF confirm: inactive; CHO-K1 HTRF cnt: 31.4

Results for O=C(CNC(=O)c1ccccc1)N/N=C/c1ccccc1Cl ?
OX1R antag-1: inactive; EP2 antag: inactive; GPR7 antag: inactive; EP2 mod: inactive; OX1R antag-2: inactive; CHO parental Ca: inactive

What do the screens show for `COC(=O)[C@@H]1[C@H]2C[C@H]3c4[nH]c5ccccc5c4CCN3C[C@@H]2CC[C@@H]1O`?
OX1R antag-1: inactive; EP2 antag: inactive; GPR7 antag: inactive; EP2 mod: inactive; OX1R antag-2: inactive; CHO parental Ca: inactive

Results for Cc1cccc(NC(=O)CSc2nnc(NC(=O)c3ccco3)s2)c1 ?
OX1R antag-1: inactive; EP2 antag: inactive; GPR7 antag: inactive; EP2 mod: inactive; OX1R antag-2: inactive; CHO parental Ca: inactive

What do the screens show for `O=C(c1cc2c(s1)CCCC2)N1CCN(C(=O)C2CCCO2)CC1` (stereo unspecified)?
OX1R antag-1: inactive; EP2 antag: inactive; GPR7 antag: inactive; EP2 mod: inactive; OX1R antag-2: inactive; CHO parental Ca: inactive

What do the screens show for `CCCOC(=O)c1ccc(NC(=O)c2cc(OC)c(OC)c(OC)c2Br)cc1`?
OX1R antag-1: inactive; EP2 antag: inactive; GPR7 antag: inactive; EP2 mod: inactive; OX1R antag-2: inactive; CHO parental Ca: inactive

What do the screens show for `Cc1ccc(-c2csc3ncnc(N4CCN(Cc5ccccc5)CC4)c23)cc1`?
OX1R antag-1: inactive; GPR7 antag: inactive; OX1R antag-2: inactive; CHO parental Ca: inactive

What do the screens show for `O=C(CSc1ccc2nnc(CCNC(=O)c3ccc(F)cc3)n2n1)NCC1CCCO1` (stereo unspecified)?
OX1R antag-1: inactive; GPR7 antag: inactive; OX1R antag-2: inactive; CHO parental Ca: inactive

Results for Cn1c(=O)c2c(nc(CN3CCN(Cc4ccccc4)CC3)n2Cc2cccc(Cl)c2)n(C)c1=O ?
OX1R antag-1: inactive; EP2 antag: inactive; GPR7 antag: inactive; OX1R antag-2: inactive; CHO parental Ca: inactive

Results for CCOC(=O)c1cc2[nH]c3ccccc3c2[n+](-c2ccc([N+](=O)[O-])cc2)c1N ?
OX1R antag-1: 138; EP2 antag: inactive; GPR7 antag: inactive; EP2 mod: inactive; OX1R antag-2: inactive; CHO parental Ca: inactive; OX1R HTRF confirm: 57; CHO-K1 HTRF cnt: 69

What do the screens show for `CCC1CCCCN1CCCNC(=O)c1ccc(CS(=O)(=O)c2ccccc2C)o1` (stereo unspecified)?
OX1R antag-1: inactive; GPR7 antag: inactive; OX1R antag-2: inactive; CHO parental Ca: inactive

How did O=c1oc2ccccc2n1CCn1c2ccccc2c2nc3ccccc3nc21 do in these assays?
OX1R antag-1: inactive; EP2 antag: inactive; GPR7 antag: inactive; EP2 mod: inactive; OX1R antag-2: inactive; CHO parental Ca: inactive
